# ChEMBL document CHEMBL4513216, “Probing the Open Global Health Chemical Diversity Library for Multistage-Active Starting Points for Next-Generation Antimalarials” (ACS Infect Dis, 2020)
# Assay: Toxicity liver stage against HepG2, at 10uM
# Type: cell-based
# Set-up: test concentration 10 uM, cell line HepG2-A16-CD81EGFP
# Conditions: human, HepG2-A16-CD81EGFP cells; read-out: INHIBITION
# Method in brief: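 Uninfected HepG2-A16-CD81EGFP cells, 3 × 10^3 per well, 1536-well, plated on prespotted compound at 10 μM final, parasite-free screening media added to match infected plates; puromycin 10 μM positive, DMSO 0.5% negative; run in parallel with 48 h PbLuc assay at 37 °C, 5% CO2; viability by CellTiter-Glo luminescence, normalized to controls.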
row,Structure (SMILES),cytotoxicity at 10 µM
1,Cc1cnn(CC2CCCN2C(=O)c2ccc(F)c(F)c2)c1 (stereo not given),-7.68%
2,CC(=O)N1CCC(c2ncc(C(=O)Nc3ccccc3)c(C)n2)CC1,5.91%
3,CCc1ccc(-n2c(=O)[nH]c3nc(N4CCSCC4)ncc3c2=O)cc1,-4.14%
4,CN(C)C(=O)c1cccn1-c1ccc2c(c1)OCCO2,12.6%
5,COc1cc(NCc2cccnc2)c(-c2nn[nH]n2)cc1OC,7.88%
6,CN(Cc1ccsc1)Cc1ccc(C2CCCCO2)o1 (stereo not given),-2.11%
7,CC(CNC(=O)c1ccc(C#N)cc1)N1CCc2ccccc21 (stereo not given),2.84%
8,CCCc1c(C(=O)N2CCN(c3ncccn3)CC2)cnn1C,3.38%
9,Cc1cccc(CC(=O)N2CCCC(N(C)CCCN(C)C)C2)c1 (stereo not given),-0.655%
10,NC(=O)CN1CCN(C(=O)c2cc(Cl)cc3cccnc23)CC1,-9.19%
11,O=C1CC(c2ccccc2F)c2c(n(C3CCCC3)[nH]c2=O)N1 (stereo not given),-5.07%
12,Cc1c(C(=O)NC2CC(C)(C)NC(C)(C)C2)cnn1-c1ccc(F)cc1,-45.7%
13,COC(=O)c1cc(C2CC2)nc2c(C#N)cnn12,14%
14,Cc1nc(CN2CCCc3cc(OC(F)(F)F)ccc32)oc1C,0.889%
15,Cn1cc(C2COC3(CCN(C(=O)Cn4cccn4)CC3)C2)cn1 (stereo not given),2.7%
16,Cc1ccc(-c2ncc(C(=O)N3CCN4CCCCC4C3)c(O)n2)cc1 (stereo not given),-7.82%
17,CN1CC2(CCCN(Cc3nnc(-c4ccco4)o3)CC2)OC1=O (stereo not given),-6.12%
18,Cn1nc(CO)c2c1CCN(c1ncnc3c1CCNC3)C2,-0.132%
19,c1ccc(CCCN2CCN(CCn3cncn3)CC2)cc1,-11.3%
20,Cc1cc(CN(C)C(=O)C2CC(=O)N(Cc3cccnc3)C2)on1 (stereo not given),2.95%
21,N#Cc1ccc(CN2CC3(CCCCN3c3cccnc3)CC2=O)cc1 (stereo not given),0.995%
22,Cc1cnn(CC2CCCN2Cc2cc(=O)n3cccc(C)c3n2)c1 (stereo not given),0.442%

row,Structure (SMILES),cytotoxicity at 10 µM
1,CC(=O)Nc1ccc(SCCCC(=O)NCC2CCCO2)nn1 (stereo not given),-8.67%
2,CCOC(=O)N1CC(=O)N(Cc2ccc(OC)cc2)CC(O)C1 (stereo not given),-2.67%
3,CCNC(=O)[C@@H]1C[C@@H](NC(=O)c2ccc(C#N)cc2)CN1CCCSC,-123%
4,CCSc1cc(C(=O)NCCC(=O)Nc2ccccn2)ccn1,-8.62%
5,CCOCC1CC2(CCN(C(=O)c3cscn3)CC2)CO1 (stereo not given),2.42%
6,O=C(Nc1cnn(CCN2CCOCC2)c1)c1ccccn1,-14.5%
7,COc1ccc(CN2CCn3cncc3C2)cc1Cn1cncn1,7.55%
8,O=C(N[C@@H]1CN(c2ncccn2)C[C@@H]2CCCO[C@@H]21)c1ccnnc1,6.32%
9,CCN(CC1CCCN(CCc2cccc(OC)c2)C1)C(=O)CN(C)C (stereo not given),9.05%
10,Cc1cc(C)cc(OCC(=O)N2CCCC2)c1,5.04%
11,O=C(NCc1cc(O)ncn1)C1COc2ccccc2C1 (stereo not given),-9.76%
12,O=S(=O)(c1ccccc1)N1CCOC(Cn2ccnc2)C1 (stereo not given),7.77%
13,O=C(NCC1CCOC1)c1cc(-c2ccc(F)cc2)[nH]n1 (stereo not given),-6.96%
14,Cc1cnn(CC2CN(CC(=O)Nc3cc(C)no3)CCO2)c1 (stereo not given),-6.13%
15,Cc1ccc(OCCCNC(=O)NC(C)c2nncn2C)cc1 (stereo not given),-3.83%
16,CCC(O)CNc1nccc(-c2ccc(C)nc2C)n1 (stereo not given),-2.92%
17,CCC(C)(C)NC(=O)Cn1nnc(CN(C)C(=O)c2ccccc2)n1,9.74%
18,c1cnc(N2CCCC3(COCCN(CC4CC4)C3)C2)nc1 (stereo not given),3.22%
19,N#Cc1ccc(-c2nnc(CSCCN3CCOCC3)o2)cc1,-5.08%
20,CCN(CC)CCn1cc(NC(=O)Nc2ccccc2OC)cn1,12.7%
21,COC(=O)[C@@H]1Cc2ncn(C)c2CN1S(=O)(=O)c1ccc(Cl)cc1,4.67%
22,Cn1cc(N2CCC3(CCN(Cc4cccnc4)C3)C2=O)cn1 (stereo not given),3.63%

row,Structure (SMILES),cytotoxicity at 10 µM
1,Cc1ccc(=O)n(CC2(O)CCN(Cc3cnn(C)c3)CC2)n1,3.12%
2,Fc1ccc(-c2nnc(CN3CCCC3Cn3cncn3)o2)cc1 (stereo not given),-10.5%
3,CCc1ncc2c(n1)CN(C(=O)Cc1cc(OC)cc(OC)c1)C2,2.78%
4,COCC(=O)N1Cc2ccnn2CC(COCCN(C)C)C1 (stereo not given),6.82%
5,CC(C)N1CCO[C@H]2CN(C(=O)c3ccsc3)C[C@H]21,-72%
6,O=C(CCOc1ccc(Cl)cc1)NCCCn1cccn1,-12.1%
7,CCn1c(C)nnc1SCCNC(=O)CC1CCc2ccccc21 (stereo not given),-1.26%
8,CCN(Cc1nc2c(cnn2C)c(=O)[nH]1)c1cccc(C)c1C,1.66%
9,COc1c(C2CCCN2CC(=O)Nc2nc(C)cs2)c(C)nn1C (stereo not given),-6.76%
10,CC(Cn1cccn1)n1cnc2ccc(F)cc2c1=O (stereo not given),0.956%
11,CCOc1cccc(C(=O)Nc2ccn(CC)n2)c1,8.19%
12,Cn1nc(C2CCN(CC(=O)NC3CC3)CC2)n(-c2ccccc2)c1=O,-22.3%
13,Cc1ccc(CN2CCN(Cc3nccn3C)[C@H]3CS(=O)(=O)C[C@H]32)o1,-3.65%
14,Cc1cnc(C)c(N2CCN(Cc3ccc(C)c(C)c3)CC2)n1,6.68%
15,CC(CC(=O)c1ccccc1)NC(=O)c1ccon1 (stereo not given),-10.7%
16,CCn1c(CC2CCN(C(=O)C3CCOC3)CC2)nn(C)c1=O (stereo not given),-18%
17,Cn1cc(S(=O)(=O)N(Cc2ccc(F)cc2F)C2CC2)cc1C(N)=O,5.68%
18,CC(C)Oc1ccc(NCc2ccc([S+](C)[O-])cc2)c(F)c1 (stereo not given),22.4%
19,Cc1nc(C)c(-c2nnc(SCC(=O)O)n2C(C)c2ccccc2)o1 (stereo not given),4.64%
20,NC(=O)C(CNC(=O)CCc1ccsc1)Cc1ccc(F)cc1 (stereo not given),21.2%
21,COc1cc(CNCc2ccnc(N3CCOCC3)c2)cc(OC)c1,6.1%
22,CC(C)C(=O)Nc1ccc(C(O)Cn2nc(-c3cccs3)oc2=O)cc1 (stereo not given),-5.31%

row,Structure (SMILES),cytotoxicity at 10 µM
1,CCn1cc(NC(=O)NCC(c2ccc(OC)cc2)N(C)C)cn1 (stereo not given),-2.4%
2,CN(Cc1ccco1)[C@@H]1CN(Cc2ccc(F)cc2)C[C@@H]2CCCO[C@@H]21,2.91%
3,c1cnc(N2CC3(CCN(CC4CCOC4)CC3)c3ccccc32)nc1 (stereo not given),-6.78%
4,O=C([C@@H](O)Cc1ccccc1)N1CCCn2cncc2C1,2.55%
5,CN(Cc1ccccc1)C(=O)CCS(=O)(=O)c1ccc2c(c1)OCCO2,-7.08%
6,Fc1ccc(CNCC2Cn3nncc3CO2)cc1 (stereo not given),7.31%
7,Cn1c(Cn2cccn2)nnc1C1CCN(Cc2cccnc2)CC1,6.01%
8,CN(C)C(=O)N1CCC2(CCC(C(=O)N3CCCC3)O2)CC1 (stereo not given),-0.125%
9,Cc1nc(CN(C)C2CCN(Cc3nnc(C4CC4)o3)C2)no1 (stereo not given),-5%
10,CN(C)C(=O)[C@H]1C[C@H]2OCC[C@H]2N(Cc2ccc(F)cc2)C1,-76.1%
11,Cc1ccc(-c2cc(N)c(=O)n(C(C)C(=O)NC(C)C)n2)o1 (stereo not given),-6.69%
12,COc1ccc(-n2ncc(C(C)NC3Cc4ccccc4C3)c2C)cc1 (stereo not given),-6.32%
13,CCOC(=O)N1CCc2ccccc2C12CCNCC2,1.15%
14,Cc1cnn(CC(C)NCc2cc(=O)n3ccccc3n2)c1 (stereo not given),-5.3%
15,Cc1c(C2=NS(=O)(=O)N(C)C(C(=O)Nc3ccc(Br)cc3)=C2)cnn1C,11.7%
16,O=C(N[C@@H]1CCNC[C@H]1O)c1ccc(F)c(F)c1,5.79%
17,O=C(N[C@H]1COC[C@@H]1N1CCCC1)c1csc(Cc2ccccc2)n1,-30.2%
18,O=C(c1cnn(-c2ccccc2)c1)N1CCN(c2cnccn2)CC1,5.37%
19,CCc1cc(C(F)(F)F)c2c(C)nn(CC(=O)O)c2n1,0.77%
20,CC(C)(C)c1nccc(N2CCCCC2CCNS(C)(=O)=O)n1 (stereo not given),8.83%
21,O=C(Cc1cn2ccccc2n1)N1CCCC(n2cccn2)C1 (stereo not given),-5.16%
22,CC(C)Nc1cccc(CNC(=O)N2CCC(N3CC=CC3)C2)c1 (stereo not given),2.01%

row,Structure (SMILES),cytotoxicity at 10 µM
1,Cc1c(Cl)cccc1NC(=O)c1nc[nH]n1,-7.93%
2,CCN1CCCC(c2nc(O)c3cc(C)ccc3n2)C1 (stereo not given),8.02%
3,CC(=O)c1cc(CC(=O)NCc2ccc(CN(C)C)cc2)cs1,-11.3%
4,CCc1nnc2n1CCN(C(=O)c1cn(-c3ccccc3)nn1)C2,-141%
5,CO[C@@H]1CCN(Cc2cnn(C)c2)[C@@H]2CN(Cc3cccnc3)C[C@@H]21,8.47%
6,CCS(=O)(=O)NCc1cccnc1N1CCCC(O)C1 (stereo not given),1.91%
7,CN(CC(=O)NCc1cc2ccccc2o1)S(C)(=O)=O,4.59%
8,Cc1cccc(CN2C[C@@H]3OCCN(CC(=O)N(C)C)[C@@H]3C2)c1,-110%
9,COc1ccc(C(=O)NC2CC2)c(OC2CCN(C(C)CO)CC2)c1 (stereo not given),-7.71%
10,O=C(c1ccccc1O)N1CCn2c(nnc2C(F)(F)F)C1,14.6%
11,CC(C)(C)NC(=O)c1cnc(C(C)(C)C)s1,3.72%
12,CC(=O)N1[C@H](Cn2cncn2)C[C@@H]2CN(Cc3cccnc3)CC[C@@H]21,3.16%
13,Cn1cc(C2CC3(CCN(C(=O)c4cccs4)CC3)NC2=O)cn1 (stereo not given),1.27%
14,O=C(NCCCc1ccc(O)cc1)C1(O)Cc2ccccc2C1,1.6%
15,NS(=O)(=O)CCN1CCN(c2ccccc2O)CC1,9.1%
16,CSCC(C)(O)CNc1ccccn1 (stereo not given),8.26%
17,Cc1ccccc1CNC(=O)Cn1nc(-c2ccc(F)cc2)oc1=O,-7.63%
18,Cc1nnc(N2CCCC(CS(N)(=O)=O)C2)c(C#N)c1C (stereo not given),2.86%
19,CC(=O)N1CCC(C)(c2cc(C(=O)NCC3CC3)nc(C)n2)CC1,2.87%
20,CC(C)N(C)Cc1ccccc1CNc1ccc2nncn2n1,0.425%
21,CS(=O)(=O)N1CCC2(CC1)COC(COc1ccccn1)C2 (stereo not given),5.63%
22,CCn1cnnc1C1CCN(C(=O)COc2ccc(Cl)cc2)CC1,-3.39%
